Only some compounds are listed: those with a hit (about 0.99% of all), similar ones and a draw of the others.
Arr AP2 block: human beta-arrestin and AP2 interaction inhibition | FITC-arrestin peptide / GST-AP2 beads, flow cytometry; AP2 beta2 appendage carries R879A mutation | inhibition, % at 10 µM | 340,000 tested, 0.31% active | AID 504490;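 active = inhibition above a set limit, near 3 SD of compounds lacking own fluorescence, cut at about 54% in these data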;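 also: plate controls were DMSO wells for no effect and 5 µM unlabelled arrestin peptide for full effect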
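System: GST-AP2 R879A glutathione beads | Also added: FITC-arrestin peptide, 50 nM | Times: 12 min plus 1 h, RT | Signal: Bead flow cytometry, FITC channel | Buffer or medium: PBS with 0.05% Tween 20 and 0.1% BSA | Read-out basis: Percent drop in bead-associated FITC signal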
Rin1-Abl PPI inh: blocks binding of human Rin1 to Abl; P00519+Q13671; TR-FRET Rin1/Abl binding, biochemical; inhibition, % at 7.35 µM; 360,000 tested, 0.4% active; AID 588664; in the data active = inhibition above about 5%, passing the limit was not always enough
GSK3 alpha inh: human GSK-3 alpha kinase inhibition. ADP-Glo luminescence, 60 min. inhibition, % at 10 µM. 320,000 tested, 0.1% active. AID 2650;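 active = more than half of replicates show inhibition above 20%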;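 also: GST-tagged GSK-3 alpha with peptide substrate and 25 µM ATP; 0% = DMSO neutral wells and 100% = GW8510 positive control wells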
STK33 kinase inh: inhibitors of human STK33 kinase; Q9BYT3; purified STK33, MBP phosphorylation, ADP-Glo luminescence; inhibition, % at 10 µM; 320,000 tested, 0.073% active;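 active = inhibition at or above 25%, using the most active replicate where run in duplicate; inactive = inhibition below 25%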
DYRK1A inh: Dyrk1A (rat) kinase inhibition; ADP-Glo luminescence, NFATc1 peptide; inhibition, % at 12.5 µM; Q63470; 310,000 tested, 0.43% active; in the data active = inhibition above about 50%;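 also: plate controls were vehicle with enzyme for no effect and no enzyme for full effect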
GSK3beta inhib: human GSK3beta kinase inhibition. GST-GSK3beta kinase, ADP-Glo luminescence, 60 min; stronger effect = lower value. AID 2097. 300,000 tested, 0.038% active. activity score (negative = inhibition), % at 10 µM;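 active = more than half of replicate wells score below -50%, meaning over 50% inhibition versus plate controls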;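 also: 0% = median DMSO wells and -100% = median GW8510 positive control wells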
Target sequence (P49841 whole entry, looked up): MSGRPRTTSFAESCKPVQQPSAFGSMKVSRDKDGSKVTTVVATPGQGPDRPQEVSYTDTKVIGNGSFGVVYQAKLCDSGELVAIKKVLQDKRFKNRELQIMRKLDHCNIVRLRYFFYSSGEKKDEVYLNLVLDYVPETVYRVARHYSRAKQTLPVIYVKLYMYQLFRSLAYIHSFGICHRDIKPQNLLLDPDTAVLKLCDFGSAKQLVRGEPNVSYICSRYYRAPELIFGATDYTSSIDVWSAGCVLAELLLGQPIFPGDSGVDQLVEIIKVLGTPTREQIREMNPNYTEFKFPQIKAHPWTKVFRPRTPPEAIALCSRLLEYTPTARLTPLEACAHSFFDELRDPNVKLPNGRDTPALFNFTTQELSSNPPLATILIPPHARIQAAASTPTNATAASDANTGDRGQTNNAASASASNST
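Assay system: GST-fused GSK3beta enzyme, cell-free / Medium: Tris pH 7.5 buffer with MgCl2, DTT, BSA, heparin / Also added: peptide substrate plus 25 µM ATP (final) / Compound: 10 µM single point / Timing: kinase reaction with compound 60 min at room temperature / Detection: ADP-Glo luminescence / Benchmarks: DMSO neutral wells and GW8510 at 20 µM as positive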
Arr-AP2 CP1: inhibitors of human beta-arrestin and AP2 interaction. shares compounds with Arr AP2 block. GST-AP2 beads, FITC arrestin peptide binding, flow cytometry; GST-fused beta2-adaptin appendage, R879A mutant. inhibition, % at 10 µM. 1,300 tested, 2% active;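 active = inhibition above a set limit, roughly 3 SD of non-fluorescent compound noise, cut at about 38% in these data; inactive = inhibition at or below that limit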;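 also: loss of bead fluorescence from 50 nM FITC arrestin peptide bound to appendage; 0% = negative control wells and 100% = excess unlabelled arrestin peptide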
GST-FITC bead: counter-screen for beta-arrestin AP2 inhibitors: GST-GSH bead binding; inhibition, % at 10 µM; shares compounds with Arr AP2 block; AID 588338; GST-fluorescein binding to GSH beads, fluorescence; 1,300 tested, 2% active;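 active = inhibition above 50%, about 3 SD of the inhibition seen with non-fluorescent compounds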;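 also: fluorescein maleimide labelled GST captured on 4 micron glutathione beads; higher means more loss of bead fluorescence from quenching or blocked binding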
* marks the source's active call; other numbers are inactive results; nt = no result shown.

SMILES | Arr AP2 block | Rin1-Abl PPI inh | GSK3 alpha inh | STK33 kinase inh | DYRK1A inh | GSK3beta inhib | Arr-AP2 CP1 | GST-FITC bead
CCN(CC)CCN(Cc1cc2cc3c(cc2[nH]c1=O)OCCO3)C(=O)NC1CCCCC1 | 5 | -5 | 0 | 0 | 1 | -6 | 8 | -8
CC(=O)N/N=C\c1ccccc1OC/C=C/c1ccccc1 | 58* | -3 | 0 | -1 | 1 | -1 | -12 | -5
C[C@H](CO)N1C[C@H](C)[C@@H](CN(C)Cc2ccc(-c3ccccc3)cc2)OCc2cnnn2CCCC1=O | nt | -1 | nt | nt | nt | nt | nt | nt
Cn1nnnc1SCC(=O)Nc1ccc(C(=O)N2CCN(Cc3ccccc3F)CC2)cc1 | -3 | 4 | -2 | 0 | 4 | nt | nt | nt
Cc1ccsc1CN(C)C(=O)c1cc(S(=O)(=O)N2CCOCC2)ccc1N1CCCC1 | -8 | -1 | -1 | 0 | nt | nt | nt | nt
COc1ccc(C(=O)/C(=C\c2ccco2)N2C=CC=CC2=C(C#N)C#N)cc1 | 19 | 1 | -2 | 2 | 47 | -2 | nt | nt
Cc1cc(/C=C2/NC(=O)N(Cc3ccccc3F)C2=O)c(C)n1-c1ccccn1 | 88* | -3 | 6 | 0 | 1 | -2 | -7 | 72*
CCCCNC(=O)c1ccc2nc(-c3ccco3)c(-c3ccco3)nc2c1 | 40 | 2 | 1 | -4 | -1 | 2 | nt | nt
CCCCc1cc(=O)oc2c(CN3CCN(C)CC3)c(O)ccc12 | 54* | 1 | -1 | -2 | 1 | 0 | -9 | -5
CCOC(=O)N1CCN(S(=O)(=O)N2CCCC(C(=O)NCCCN3CC(C)CC(C)C3)C2)CC1 (configuration not stated) | 23 | 7 | -1 | 0 | -3 | 4 | nt | nt
CCOC(=O)C1=C(COC(=O)COc2ccc(Br)cc2)NC(=O)NC1C (configuration not stated) | -4 | 0 | 1 | -2 | 7 | 1 | -5 | -7
Cc1c(CN(C)C)c2c(n1Cc1ccccc1)C(=O)c1ccc(Br)cc1-2 | 7 | -5 | -1 | -1 | -6 | -5 | nt | nt
COc1nc(NCCN2CCOCC2)nc(Nc2ccc([N+](=O)[O-])cc2)n1 | 7 | -6 | 3 | 1 | -4 | 5 | nt | nt
OC(c1ccccc1)c1nc(-c2ccc(Cl)cc2)cs1 (configuration not stated) | nt | -2 | nt | nt | nt | nt | nt | nt
COc1cc(OC)cc(C(=O)N[C@H](C(=O)Nc2nc(-c3cc(OC)ccc3OC)cs2)C(C)C)c1 | 58* | -5 | -3 | 0 | nt | -2 | -15 | 15
COc1cc(C(=O)Nn2cnnc2)ccc1OC(F)F | 54* | 2 | 0 | -1 | 0 | -2 | -8 | -3
CC(C)CN(C(=O)c1cccc(S(=O)(=O)N2CCN(C)CC2)c1)C1CCS(=O)(=O)C1 (configuration not stated) | 6 | 2 | 0 | -2 | -3 | 0 | nt | nt
CCNc1nc(NCC)n2c(SCC(=O)Nc3cccc(F)c3)nnc2n1 | -10 | 3 | -1 | -2 | -1 | 5 | nt | nt
COc1ccccc1CCCNC(=O)C1CCC(=O)N(Cc2ccccc2F)C1 (configuration not stated) | 17 | 4 | 1 | -2 | 7 | -3 | nt | nt
CCOC(=O)c1c(-c2cccs2)csc1NC(=O)CN1CC(C)OC(C)C1 (configuration not stated) | 72* | 4 | -2 | 0 | -7 | -2 | 6 | -3
CC(=O)OC[C@]12CC[C@H]3[C@@](C)(CC[C@H]4C(C)(C)CCC[C@]34C)[C@@H]1CC(C1=CC(=O)OC1O)O2 (some centres not stated) | nt | 3 | nt | nt | nt | nt | nt | nt
CC(=O)N1CCN(S(=O)(=O)c2cccc(C(=O)Nc3cc(C(F)(F)F)ccc3N3CCOCC3)c2)CC1 | 25 | -2 | -2 | -1 | -5 | -2 | nt | nt
N#Cc1cn(CCOc2ccc(F)cc2)c2ccccc12 | 57* | 4 | -2 | -3 | 1 | -8 | 8 | -9
CC(=O)Nc1cccc(-c2csc(NCc3ccccc3)n2)c1 | 39 | 2 | 7 | 3 | 1 | -1 | nt | nt
CC(=O)c1c(C)[nH]c(C(=O)NCc2ccc(Cl)cc2)c1C | nt | 1 | nt | nt | nt | nt | nt | nt
CCOC(=O)C1=C(COC(=O)CCc2ccc(F)cc2)NC(=O)NC1C (configuration not stated) | 1 | 0 | -3 | 2 | -2 | nt | 3 | -2

Source: PubChem BioAssay
